Experimental data taken from ChEMBL document CHEMBL4732197, “Identification of novel potent HIV-1 inhibitors by exploiting the tolerant regions of the NNRTIs binding pocket” (Eur J Med Chem, 2021).
Converted amounts (≈) assume the structure as drawn.

What was measured:
[1] = Selectivity index, ratio of CC50 for human MT4 cells to EC50 for antiviral activity against HIV IIIB; type: toxicity; conditions: read-out: Ratio CC50/EC50
Summary of the method: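 SI is computed as CC50/EC50. […] Both used serial 5-fold dilutions in triplicate and were read by MTT after 5 days, taking the median absorbance of three wells.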

physchem [2] = conditions: water, pH 2
[3] = molecular target: Human immunodeficiency virus type 1 reverse transcriptase (Human immunodeficiency virus 1, UniProt Q72547); test: Inhibition of HIV-1 reverse transcriptase assessed as inhibition of biotin-dUTP incorporation into wild type RT measured after 1 hr by ELISA
[4] = test system: Human immunodeficiency virus 1; test: Antiviral activity against HIV-1 3B infected in human MT4 cells assessed as reduction in virus-induced cytopathic effect incubated for 5 days by MTT assay; type: functional, organism-based; conditions: Human immunodeficiency virus 1, 3B, MT4, 120 h
Summary of the method: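 MT-4 cells resuspended at 6 × 10^5 cells/mL were infected with HIV-1 stock at 100–300 CCID50. Compounds were tested in serial 5-fold dilutions in triplicate wells. Viability was read by MTT after 5 days at 540 and 690 nm, using the median of three wells.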

physchem [5] = conditions: water, pH 7.4
[6] = test system: reverse transcriptase Y181C mutant (HIV-1); test: Inhibition of reverse transcriptase Y181C mutant in HIV-1 infected in human MT4 cells assessed as reduction in virus-induced cytopathic effect incubated for 5 days by MTT assay; conditions: Human immunodeficiency virus 1, MT4, 120 h
[7] = Cytotoxicity against human MT4 cells assessed as reduction in cell viability incubated for 5 days by MTT assay; type: cell-based; conditions: time 5 day
Summary of the method: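 Mock-infected MT-4 cells at 6 × 10^5 cells/mL were given serial 5-fold compound dilutions in triplicate wells alongside the infected series. After 5 days viability was read by MTT at 540 and 690 nm, using the median of three wells.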

[8] = Inhibition of reverse transcriptase RES056 mutant in HIV-1 infected in human MT4 cells assessed as reduction in virus-induced cytopathic effect incubated for 5 days by MTT assay; type: cell-based; conditions: Human immunodeficiency virus 1, MT4, 120 h
Summary of the method: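 MT-4 cells were spun down, resuspended at 6 × 10^5 cells/mL and infected with 100–300 CCID50 of mutant HIV-1 (RES056 = K103N + Y181C). Serial 5-fold compound dilutions were tested in triplicate wells alongside mock-infected wells. After 5 days, viability was read by MTT at 540 and 690 nm using the median of three wells.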

[9] = Solubility in water at pH 7 at 0.1 to 10 mg

Row | Structure (SMILES) | selectivity ratio [1] | solubility (physchem [2]) | IC50 [3] | EC50 [4] | solubility (physchem [5]) | EC50 [6] | CC50 at 120 h [7] | EC50 [8] | solubility [9]
1 | Cc1cc(/C=C/C#N)cc(C)c1Oc1nc(Nc2ccc(CN3CCN(S(N)(=O)=O)CC3)cc2)nc2ccsc12 | 19000 | 73.1 µg/mL (≈ 127 µM) | 961 nM | 7 nM | 39.5 µg/mL (≈ 68.6 µM) | 154 nM | 145000 nM | 1910 nM | 49.7 µg/mL (≈ 86.3 µM)
2 | Cc1cc(/C=C/C#N)cc(C)c1Oc1nc(Nc2ccc(N3CCN(S(C)(=O)=O)CC3)cc2)nc2ccsc12 | 428 |  | 211 nM | 27 nM |  | 4530 nM | 11500 nM | > 11500 nM | 
3 | Cc1cc(/C=C/C#N)cc(C)c1Oc1nc(Nc2ccc(CN3CCN(S(N)(=O)=O)CC3)cc2)nc2sccc12 | > 26900 | 64.9 µg/mL (≈ 113 µM) | 299 nM | 8 nM | 38.9 µg/mL (≈ 67.6 µM) | 45 nM | > 218000 nM | 1380 nM | 49.3 µg/mL (≈ 85.6 µM)
4 | Cc1cc(/C=C/C#N)cc(C)c1Oc1nc(Nc2ccc(N3CCCC(N)C3)cc2)nc2sccc12 (stereo not given) | 10 |  | 956 nM | 461 nM |  |  | 4610 nM |  | 
5 | Cc1cc(/C=C/C#N)cc(C)c1Oc1nc(Nc2ccc(N3CCN(S(N)(=O)=O)CC3)cc2)nc2ccsc12 | > 8310 |  | 214 nM | 27 nM |  | 2250 nM | > 223000 nM | > 223000 nM | 
6 | Cc1cc(/C=C/C#N)cc(C)c1Oc1nc(Nc2ccc(N3CCCC(NS(C)(=O)=O)C3)cc2)nc2sccc12 (stereo not given) | 78 |  | 1020 nM | 1430 nM |  | 14000 nM | 112000 nM | 16500 nM | 
7 | Cc1cc(/C=C/C#N)cc(C)c1Oc1nc(Nc2ccc(N3CCN(S(C)(=O)=O)CC3)cc2)nc2sccc12 | > 1300 |  | 239 nM | 172 nM |  | 42700 nM | > 222000 nM | 175000 nM | 
8 | Cc1cc(/C=C/C#N)cc(C)c1Oc1nc(Nc2ccc(N3CCCC(NS(N)(=O)=O)C3)cc2)nc2ccsc12 (stereo not given) | > 3630 |  | 2410 nM | 59 nM |  | 3640 nM | > 218000 nM | > 218000 nM | 
9 | Cc1cc(/C=C/C#N)cc(C)c1Oc1nc(Nc2ccc(CN3CCN(S(C)(=O)=O)CC3)cc2)nc2ccsc12 | 53 |  | 139 nM | 391 nM |  | 5640 nM | 20700 nM | > 20700 nM | 
10 | Cc1cc(/C=C/C#N)cc(C)c1Oc1nc(Nc2ccc(CN3CCNCC3)cc2)nc2ccsc12 | 18 |  | 707 nM | 216 nM |  |  | 3970 nM |  | 
11 | Cc1cc(/C=C/C#N)cc(C)c1Oc1nc(Nc2ccc(CN3CCNCC3)cc2)nc2sccc12 | 94 |  | 151 nM | 42 nM |  |  | 4030 nM |  | 
12 | Cc1cc(/C=C/C#N)cc(C)c1Oc1nc(Nc2ccc(N3CCNCC3)cc2)nc2sccc12 | 8 |  | 849 nM | 584 nM |  |  | 4740 nM |  | 
13 | Cc1cc(/C=C/C#N)cc(C)c1Oc1nc(Nc2ccc(N3CCN(S(N)(=O)=O)CC3)cc2)nc2sccc12 | > 7790 |  | 713 nM | 28 nM |  | 1360 nM | > 223000 nM | 196000 nM | 
14 | Cc1cc(/C=C/C#N)cc(C)c1Oc1nc(Nc2ccc(CN3CCN(S(C)(=O)=O)CC3)cc2)nc2sccc12 | 3560 |  | 103 nM | 36 nM |  | 1270 nM | 131000 nM | 18800 nM | 
15 | Cc1cc(/C=C/C#N)cc(C)c1Oc1nc(Nc2ccc(N3CCCC(NS(N)(=O)=O)C3)cc2)nc2sccc12 (stereo not given) | > 1730 |  | 4790 nM | 126 nM |  | 7530 nM | > 218000 nM | > 218000 nM | 
16 | Cc1cc(/C=C/C#N)cc(C)c1Oc1nc(Nc2ccc(N3CCNCC3)cc2)nc2ccsc12 | 15 |  | 945 nM | 387 nM |  |  | 5730 nM |  | 
17 | Cc1cc(/C=C/C#N)cc(C)c1Oc1nc(Nc2ccc(N3CCCC(NS(C)(=O)=O)C3)cc2)nc2ccsc12 (stereo not given) | > 434 |  | 775 nM | 450 nM |  | 43400 nM | > 217000 nM | > 217000 nM | 
18 | Cc1cc(/C=C/C#N)cc(C)c1Oc1nc(Nc2ccc(N3CCCC(N)C3)cc2)nc2ccsc12 (stereo not given) | 5 |  | 1580 nM | 815 nM |  |  | 3820 nM |  | 
19 | O=C1Nc2ccc(Cl)cc2[C@@](C#CC2CC2)(C(F)(F)F)O1 [EFAVIRENZ] |  |  |  | 28 nM |  | 5 nM | > 6340 nM | 335 nM | 
20 | Cc1cc(C#N)cc(C)c1Oc1nc(Nc2ccc(C#N)cc2)nc(N)c1Br [ETRAVIRINE] |  |  |  |  | < 1 µg/mL | 15 nM | > 4590 nM | 60 nM | < 1 µg/mL
21 | Cc1ccnc2c1NC(=O)c1cccnc1N2C1CC1 [NEVIRAPINE] |  |  |  | 150 nM |  | 5050 nM | > 15000 nM | > 15000 nM | 
